According to ChEMBL document CHEMBL1149773, “Synthesis, determination of the lipophilicity, anticancer and antimicrobial properties of some fused 1,2,4-triazole derivatives” (Eur J Med Chem, 2008):

Assays:
[1] = Antiproliferative activity against human skin fibroblast assessed as cell viability at 100 uM by MTT assay; format: cell-based; conditions: human skin fibroblasts, read-out: Activity
In short: (§1)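 MTT viability assay on primary human skin fibroblasts grown in DMEM with 10% FBS and penicillin/streptomycin. Compounds were dissolved in DMSO and given at 1, 50 or 100 µM for 24 h. Cells were washed in HEPES-buffered medium (pH 7.4) and then given MTT 0.5 mg mL⁻¹ for 45 min at 37 °C. Formazan was dissolved in DMSO and read at 570 nm. Viability is % of control; three independent measurements.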

[2] = Lipophilicity, log kw in methanol aqueous system at pH 3.5; format: physicochemical
In short: (§2)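 RP-HPLC on an octadecyl silica column (150 × 4.6 mm, 5 µm) at 22 ± 1 °C, flow 1.0 mL min⁻¹, UV detection at 254 nm. Mobile phase was methanol, acetonitrile or dioxane with water and 0.01 M phosphate buffer pH 3.5 containing 0.05 M DEA. log k_W was extrapolated to pure water by regression.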

[3] = tested on: HeLa; test: Antiproliferative activity against human HeLa cells assessed as cell viability at 1 uM by MTT assay; format: functional; conditions: read-out: Activity
In short: (§3)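 Log-phase cells, kept in supplemented RPMI 1640 (HSF in DMEM/10% FBS) at 37 °C, 5% CO2, were exposed 24 h to 1, 50 or 100 µM compound from DMSO. They were washed, given 0.5 mg/mL MTT in HEPES buffer pH 7.4 for 45 min at 37 °C, and formazan was dissolved in DMSO and read at 570 nm. Values are % viability versus control from three independent measurements.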

[4] = Lipophilicity, log kw in acetonitrile aqueous system at pH 3.5; format: physicochemical; in short: as §2
[5] = Antiproliferative activity against human RPMI cells assessed as cell viability at 50 uM by MTT assay; format: functional; conditions: read-out: Activity; in short: as §3
[6] = Antiproliferative activity against human skin fibroblast assessed as cell viability at 50 uM by MTT assay; format: cell-based; conditions: human skin fibroblasts, read-out: Activity; in short: as §1
[7] = Lipophilicity, log kw in dioxane aqueous system at pH 3.5; format: physicochemical; conditions: buffer; in short: as §2
[8] = Antiproliferative activity against human skin fibroblast assessed as cell viability at 1 uM by MTT assay; format: cell-based; conditions: human skin fibroblasts, read-out: Activity; in short: as §3
[9] = Antiproliferative activity against human RPMI cells assessed as cell viability at 100 uM by MTT assay; format: functional; conditions: read-out: Activity; in short: as §3
[10] = tested on: HeLa; test: Antiproliferative activity against human HeLa cells assessed as cell viability at 100 uM by MTT assay; format: functional; conditions: read-out: Activity; in short: as §3
[11] = tested on: HeLa; test: Antiproliferative activity against human HeLa cells assessed as cell viability at 50 uM by MTT assay; format: functional; conditions: read-out: Activity; in short: as §3
[12] = Antiproliferative activity against human RPMI cells assessed as cell viability at 1 uM by MTT assay; format: functional; conditions: read-out: Activity; in short: as §3

SMILES | viability at 100 µM [1] [%] | logKw [2] | viability at 1 µM [3] [%] | logKw [4] | viability at 50 µM [5] [%] | viability at 50 µM [6] [%] | logKw [7] | viability at 1 µM [8] [%] | viability at 100 µM [9] [%] | viability at 100 µM [10] [%] | viability at 50 µM [11] [%] | viability at 1 µM [12] [%]
Clc1ccc(OCc2nnc3n2CCN3c2ccc(Cl)cc2)cc1 | 16.2 | 4.38 | 63.2 | 3.23 | 34.5 | 63.8 | 3.41 | 88.7 | 34 | 52.4 | 56.3 | 60.1
Clc1ccc(N2CCn3cnnc32)cc1 | 90.7 | 2.19 | 77.9 | 2.7 | 96.9 | 90.9 | 1.89 | 101 | 87.5 | 68.4 | 67.6 | 104
Cc1cc(Cl)ccc1OCc1nnc2n1CCN2c1ccc(Cl)cc1 | 71 | 4.61 | 92.1 | 3.7 | 32.4 | 74 | 3.87 | 79.5 | 31.1 | 71 | 71.8 | 46.4
